The values below come from ChEMBL document CHEMBL2331391, “Peroxisome proliferator-activated receptor-γ mediates the anti-inflammatory effect of 3-hydroxy-4-pyridinecarboxylic acid derivatives: synthesis and biological evaluation” (Eur J Med Chem, 2013).

Data set [1] can be described thus: Cytotoxicity against human macrophages up to 100 uM after 72 hrs by MTT assay. The class given is cell-based. The settings on record: macrophage. (Tetrazolium dyes change colour on reduction, which living cells bring about.)
Data set [2] deals with Macrophage. Description: Antiinflammatory activity in human macrophages assessed as inhibition of LPS-induced IL-1beta release at 10 uM preincubated for 30 mins before LPS-challenge measured after 24 hrs post challenge by ELISA. The class given is functional, cell-based. A digest of the protocol: (§1)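 Human blood PBMC-derived macrophages were used after 10 days of culture. Purity >95% (esterase, CD14, morphology). Cells were pretreated 30 min at 37 °C with compound, then given 100 ng/mL LPS (S. enteritidis) for 24 h. TNFα, IL-1β and IL-8 in conditioned medium were measured by ELISA. Working solutions were endotoxin-tested by LAL (<3 pg/mL).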
For orientation: In an ELISA, binding on a coated surface is turned into a signal by an enzyme label.

Data set [3] in a line: Cytotoxicity against human macrophages at 10 '4 uM after 72 hrs by MTT assay. The class given is cell-based. To be noted: macrophage.
The test system of data set [4] is Macrophage. The data set is described as follows: Antiinflammatory activity in human macrophages assessed as inhibition of LPS-induced TNFalpha release at 10 uM preincubated for 30 mins before LPS-challenge measured after 24 hrs post challenge by ELISA. The class given is functional, cell-based. A digest of the protocol: as §1
Data set [5] relates to Macrophage. The data set is described as follows: Antiinflammatory activity in human macrophages assessed as inhibition of LPS-induced IL-8 release at 10 uM preincubated for 30 mins before LPS-challenge measured after 24 hrs post challenge by ELISA. The class given is functional, cell-based. A digest of the protocol:
as §1

A short description of data set [6]: Cytotoxicity against human macrophages at 10 '5 uM after 72 hrs by MTT assay. The class given is cell-based. The settings on record: macrophage.
Data set [7] is described as follows: Antiinflammatory activity in human macrophages assessed as inhibition of LPS-induced TNFalpha release at 10 '-2 uM preincubated for 30 mins before LPS-challenge measured after 24 hrs post challenge by ELISA (reference value: 1682 +/-190 ng/ml). The class given is functional, Macrophage. Put shortly: as §1
Data set [8] in a line: Antiinflammatory activity in human macrophages assessed as inhibition of LPS-induced IL8 release at 100 uM preincubated for 30 mins before LPS-challenge measured after 24 hrs post challenge by ELISA (reference value: 7.86 +/-0.17 ng/ml). The class given is functional, Macrophage. A digest of the protocol:
as §1

A short description of data set [9]: Antiinflammatory activity in human macrophages assessed as inhibition of LPS-induced TNFalpha release at 10 uM preincubated for 30 mins before LPS-challenge measured after 24 hrs post challenge by ELISA (reference value: 1682 +/-190 ng/ml). The class given is functional, Macrophage. A digest of the protocol: as §1
A short description of data set [10]: Antiinflammatory activity in human macrophages assessed as inhibition of LPS-induced IL8 release at 1 uM preincubated for 30 mins before LPS-challenge measured after 24 hrs post challenge by ELISA (reference value: 7.86 +/-0.17 ng/ml). The class given is functional, Macrophage. A digest of the protocol: as §1
The nature of data set [11]: Antiinflammatory activity in human macrophages assessed as inhibition of LPS-induced TNFalpha release at 5 uM preincubated for 30 mins before LPS-challenge measured after 24 hrs post challenge by ELISA (reference value: 1682 +/-190 ng/ml). The class given is functional, Macrophage. Put shortly:
as §1

A short description of data set [12]: Antiinflammatory activity in human macrophages assessed as inhibition of LPS-induced IL8 release at 10 '-3 uM preincubated for 30 mins before LPS-challenge measured after 24 hrs post challenge by ELISA (reference value: 7.86 +/-0.17 ng/ml). The class given is functional, Macrophage. A digest of the protocol:
as §1

Data set [13] is described as follows: Antiinflammatory activity in human macrophages assessed as inhibition of LPS-induced IL8 release at 10 '-2 uM preincubated for 30 mins before LPS-challenge measured after 24 hrs post challenge by ELISA (reference value: 7.86 +/-0.17 ng/ml). The class given is functional, Macrophage. A digest of the protocol:
as §1

Data set [14] is described as follows: Antiinflammatory activity in human macrophages assessed as inhibition of LPS-induced TNFalpha release at 10 '-3 uM preincubated for 30 mins before LPS-challenge measured after 24 hrs post challenge by ELISA (reference value: 1682 +/-190 ng/ml). The class given is functional, Macrophage. Put shortly: as §1
Data set [15] is described as follows: Antiinflammatory activity in human macrophages assessed as inhibition of LPS-induced IL8 release at 5 uM preincubated for 30 mins before LPS-challenge measured after 24 hrs post challenge by ELISA (reference value: 7.86 +/-0.17 ng/ml). The class given is functional, Macrophage. Put shortly: as §1
Data set [16] is described as follows: Antiinflammatory activity in human macrophages assessed as inhibition of LPS-induced TNFalpha release at 1 uM preincubated for 30 mins before LPS-challenge measured after 24 hrs post challenge by ELISA (reference value: 1682 +/-190 ng/ml). The class given is functional, Macrophage. Put shortly:
as §1

Data set [17] is described as follows: Antiinflammatory activity in human macrophages assessed as inhibition of LPS-induced TNFalpha release at 100 uM preincubated for 30 mins before LPS-challenge measured after 24 hrs post challenge by ELISA (reference value: 1682 +/-190 ng/ml). The class given is functional, Macrophage. A digest of the protocol: as §1
Data set [18] is described as follows: Antiinflammatory activity in human macrophages assessed as inhibition of LPS-induced IL8 release at 10 uM preincubated for 30 mins before LPS-challenge measured after 24 hrs post challenge by ELISA (reference value: 7.86 +/-0.17 ng/ml). The class given is functional, Macrophage. A digest of the protocol: as §1
The subject of data set [19] is Macrophage. Description: Increase in PPAR-gamma mRNA transcript level in human macrophages at 30 mM by quantitative PCR analysis. The class given is functional, cell-based.
Data set [20] relates to Mus musculus. Description: Antiinflammatory activity in DSS-induced C57Bl/6 mouse colitis model assessed as inhibition IL-1beta level in colonic homogenate at 400 mg/kg/day administered intragastrically for 7 days. The class given is functional, organism-based. Put shortly:
(§2)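 Male C57Bl/6J mice, 8–10 per group, dosed intragastrically daily for 7 days at 400 mg/kg/day (vehicle 100 µL). From day 2, drinking water carried 3.5% w/vol DSS. Killed 5 days after colitis induction. Full-thickness proximal colon homogenised for MPO activity and IL-1β protein.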

Data set [21] has as its system Mus musculus. Description: Antiinflammatory activity in DSS-induced C57Bl/6 mouse colitis model assessed as inhibition MPO activity in colonic homogenate at 400 mg/kg/day administered intragastrically for 7 days. The class given is functional. A digest of the protocol: as §2
The target of data set [22] is T1, Peroxisome proliferator-activated receptor gamma (Mus musculus) (UniProt P37238).
T1 sequence (whole entry): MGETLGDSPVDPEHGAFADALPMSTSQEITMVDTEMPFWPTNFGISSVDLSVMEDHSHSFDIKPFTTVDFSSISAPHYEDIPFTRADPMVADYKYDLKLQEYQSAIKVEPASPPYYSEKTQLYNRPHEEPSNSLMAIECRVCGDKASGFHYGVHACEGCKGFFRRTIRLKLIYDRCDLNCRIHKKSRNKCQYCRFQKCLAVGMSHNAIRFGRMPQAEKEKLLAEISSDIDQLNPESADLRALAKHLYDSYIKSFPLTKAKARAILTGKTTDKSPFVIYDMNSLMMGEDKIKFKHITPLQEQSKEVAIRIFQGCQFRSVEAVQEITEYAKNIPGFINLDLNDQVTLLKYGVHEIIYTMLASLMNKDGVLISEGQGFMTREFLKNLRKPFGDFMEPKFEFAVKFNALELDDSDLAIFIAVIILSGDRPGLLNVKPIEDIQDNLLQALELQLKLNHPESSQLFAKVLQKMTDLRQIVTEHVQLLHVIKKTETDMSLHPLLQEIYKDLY
The data set is described as follows: Induction of PPAR-gamma promoter activity in LPS-stimulated mouse CMT93 cells at 10 uM preincubated for 30 mins before LPS-challenge measured after 6 hrs post challenge by luciferase reporter gene assay. The class given is cell-based. Put shortly: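 CMT-93 cells (1×10⁵/well) were transfected with an NF-κB or PPRE luciferase reporter plus CMV-β-Gal. At 24 h they were treated with compound for 30 min, then with 100 ng/mL LPS for 6 h. Cells were lysed in Tris/EDTA/DTT/Triton buffer and supernatant luciferase was read by luminometer. Results are fold over untreated cells.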
A general note: In a reporter assay the amount or activity of a reporter protein is the signal.

Data set [23] has as its system Macrophage. Description: Increase in PPAR-gamma mRNA transcript level in human macrophages at 10 uM by quantitative PCR analysis. The class given is functional, cell-based.

Active and inactive are the calls of the source. No cut-off for these calls is given here.

`O=C(O)c1ccncc1O`: the results for the Activity entry in data set [1], in data set [3] and in data set [6] were “Non-toxic”, “Toxic” and “Toxic”, respectively. For the same molecule, the inhibition entry in the data set on Macrophage [2], with Macrophage [4] and in the data set with Macrophage [5] was “inactive” each time.
With `Cc1c(O)c(C(=O)O)cc[n+]1C.[Cl-]`, the inhibition result in the data set with Macrophage [2], in the data set on Macrophage [4] and with Macrophage [5] was “Active” throughout. Moreover, the Activity in data set [7] amounted to 1418 ng/mL; in [8], 4.03 ng/mL; in data set [9], 1404 ng/mL; in data set [10], 7.04 ng/mL; in [11], 1394 ng/mL; in data set [12], 7.45 ng/mL. Also, the Activity in data set [13] came to 7.23 ng/mL; in data set [14], 1626 ng/mL; in data set [15], 7.34 ng/mL; in data set [16] it was 1368 ng/mL; in [17], 901 ng/mL; in data set [18], 6.4 ng/mL.
On to `Cc1nccc(C(=O)O)c1O`, for which the Activity entry in [1] was “Non-toxic”; in [3], “Toxic”; in data set [6], “Toxic”. The inhibition result in the data set on Macrophage [2], in the data set on Macrophage [4] and with Macrophage [5] was “inactive” in each case.
For the molecule `Cc1cc(C(=O)O)c(O)c(CO)n1`, the inhibition entry in the data set on Macrophage [2] and in the data set on Macrophage [5] was “Active” throughout.
Turning to `CCc1nccc(C(=O)O)c1O`, the inhibition result in the data set on Macrophage [2], in the data set on Macrophage [4] and in the data set with Macrophage [5] was “inactive” throughout.
On to `O=C(O)c1ccnc(CO)c1O`, for which the Activity result is recorded as “Non-toxic” in [1], “Toxic” in data set [3] and “Toxic” in [6]. Also, the inhibition entry in the data set with Macrophage [2], in the data set on Macrophage [4] and with Macrophage [5] was “inactive” each time.
In the case of `O=C(O)c1ccccc1O`, the inhibition entry in the data set with Macrophage [2], in the data set with Macrophage [4] and in the data set on Macrophage [5] was “Active” each time.
Consider `Nc1ccc(O)c(C(=O)O)c1`, for which the result in the data set on Macrophage [19] was Active. In the data set on Mus musculus [20], the inhibition result was “inactive”. The inhibition result in the data set on Mus musculus [21] is “Active”.
As for `CN(CCOc1ccc(CC2SC(=O)NC2=O)cc1)c1ccccn1` (centres undefined), the result (in data set [22]; with Macrophage [23]) was Active.
`CC(=O)Oc1ccccc1C(=O)O`: the inhibition result with Macrophage [2], in the data set on Macrophage [4] and with Macrophage [5] was “Active” throughout.
